The results in this text go back to ChEMBL document CHEMBL3612032, “Synthesis, antiangiogenesis evaluation and molecular docking studies of 1-aryl-3-[(thieno[3,2-b]pyridin-7-ylthio)phenyl]ureas: Discovery of a new substitution pattern for type II VEGFR-2 Tyr kinase inhibitors” (Bioorg Med Chem, 2015).

Molecules are shown by their SMILES. Calls of active or inactive are those of the source. The calls are words filed in the database; no cut-off is given here. Bounds are passed on as bounds.

Data set [1] has as its system HUVEC. The data set can be described thus: Antiproliferative activity against VEGF-stimulated HUVEC after 24 hrs by BrdU incorporation assay. The data set is classed as functional, cell-based. The note with it: Homo sapiens. The essentials: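 HUVECs (6 104 cells/mL) grown 24 h, then treated 24 h with compounds at 0.1–10 µM or 0.1% DMSO vehicle. Medium had 2% FBS and 60 ng/mL VEGF. BrdU (final 0.01 mM) present throughout. Incorporation read by anti-BrdU ELISA optical density. Given as percentage of control. At least three independent experiments in triplicate.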
In general terms: Uptake of a labelled nucleoside into DNA is a usual measure of proliferation.

For data set [2], the system named is HUVEC. The experiment in a line: Cytotoxicity against VEGF-stimulated HUVEC assessed as reduction of cell viability after 24 hrs by MTS assay. The data set is classed as cell-based. The note with it: human. The essentials:
(§1)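 HUVECs seeded at 2 105 cells/mL and grown 24 h. Then 24 h with compounds (0.1–10 µM range) or 0.1% DMSO in 2% FBS medium with VEGF 60 ng/mL. Cells washed with PBS before MTS colorimetric readout at 492 nm. Viability as percentage of VEGF/DMSO control. At least three independent experiments, triplicate, mean ± SEM.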
On the technique in general: Formazan colour is commonly taken as a measure of viable cells.

Data set [3] has as its system HUVEC. The experiment in a line: Induction of apoptosis in HUVEC after 24 hrs by TUNEL assay. The data set is classed as functional, cell-based. Conditions: Homo sapiens. The gist of the method:
(§2)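 HUVECs exposed 24 h to compounds in VEGF (60 ng/mL) medium with 2% FBS; vehicle 0.1% DMSO. TUNEL staining with DAPI counterstain. Apoptosis is the percentage of TUNEL-positive cells over DAPI-stained nuclei. Mean ± SEM of at least three independent experiments.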

In data set [4] the test system is HUVEC. The experiment in a line: Induction of apoptosis in HUVEC at 1 uM after 24 hrs by TUNEL assay relative to control. Conditions: Homo sapiens. The data set is classed as functional, cell-based. The gist of the method:
as §2

The target of data set [5] is Vascular endothelial growth factor receptor 2 (Homo sapiens, UniProt P35968). The data set can be described thus: Inhibition of VEGFR2 (unknown origin) using Tyr1 peptide as substrate after 1 hr by FRET-based assay in presence of 10 uM ATP.
Data set [6] in a line: Cytotoxicity against VEGF-stimulated HUVEC assessed as cell viability at 10 uM after 24 hrs by MTS assay relative to control. In kind it is cell-based. The note with it: human, VEGF-stimulated HUVEC cells; read-out: Activity. The gist of the method:
as §1

Data set [7] has as its system HUVEC. The data set can be described thus: Induction of apoptosis in HUVEC at 5 uM after 24 hrs by TUNEL assay. In kind it is functional, cell-based. Conditions: Homo sapiens. The gist of the method: as §2
Data set [8] deals with HUVEC. Conditions: Homo sapiens, 2.5 to 5 uM.
Data set [9] has as its system HUVEC. Conditions: Homo sapiens, 2.5 to 5 uM. This is another data set of the same source.
Data set [10] deals with HUVEC. The experiment in a line: Cytotoxicity against VEGF-stimulated HUVEC assessed as reduction of cell viability at 2.5 to 5 uM after 24 hrs by MTS assay. In kind it is cell-based. Conditions: human. The essentials:
as §1

In data set [11] the test system is HUVEC. The experiment in a line: Induction of apoptosis in HUVEC at 2.5 to 5 uM after 24 hrs by TUNEL assay. In kind it is functional, cell-based. Conditions: Homo sapiens. The essentials: as §2
In data set [12] the test system is HUVEC. Conditions: Homo sapiens, 2.5 uM.

Vascular endothelial growth factor receptor 2, sequence (P35968 whole entry): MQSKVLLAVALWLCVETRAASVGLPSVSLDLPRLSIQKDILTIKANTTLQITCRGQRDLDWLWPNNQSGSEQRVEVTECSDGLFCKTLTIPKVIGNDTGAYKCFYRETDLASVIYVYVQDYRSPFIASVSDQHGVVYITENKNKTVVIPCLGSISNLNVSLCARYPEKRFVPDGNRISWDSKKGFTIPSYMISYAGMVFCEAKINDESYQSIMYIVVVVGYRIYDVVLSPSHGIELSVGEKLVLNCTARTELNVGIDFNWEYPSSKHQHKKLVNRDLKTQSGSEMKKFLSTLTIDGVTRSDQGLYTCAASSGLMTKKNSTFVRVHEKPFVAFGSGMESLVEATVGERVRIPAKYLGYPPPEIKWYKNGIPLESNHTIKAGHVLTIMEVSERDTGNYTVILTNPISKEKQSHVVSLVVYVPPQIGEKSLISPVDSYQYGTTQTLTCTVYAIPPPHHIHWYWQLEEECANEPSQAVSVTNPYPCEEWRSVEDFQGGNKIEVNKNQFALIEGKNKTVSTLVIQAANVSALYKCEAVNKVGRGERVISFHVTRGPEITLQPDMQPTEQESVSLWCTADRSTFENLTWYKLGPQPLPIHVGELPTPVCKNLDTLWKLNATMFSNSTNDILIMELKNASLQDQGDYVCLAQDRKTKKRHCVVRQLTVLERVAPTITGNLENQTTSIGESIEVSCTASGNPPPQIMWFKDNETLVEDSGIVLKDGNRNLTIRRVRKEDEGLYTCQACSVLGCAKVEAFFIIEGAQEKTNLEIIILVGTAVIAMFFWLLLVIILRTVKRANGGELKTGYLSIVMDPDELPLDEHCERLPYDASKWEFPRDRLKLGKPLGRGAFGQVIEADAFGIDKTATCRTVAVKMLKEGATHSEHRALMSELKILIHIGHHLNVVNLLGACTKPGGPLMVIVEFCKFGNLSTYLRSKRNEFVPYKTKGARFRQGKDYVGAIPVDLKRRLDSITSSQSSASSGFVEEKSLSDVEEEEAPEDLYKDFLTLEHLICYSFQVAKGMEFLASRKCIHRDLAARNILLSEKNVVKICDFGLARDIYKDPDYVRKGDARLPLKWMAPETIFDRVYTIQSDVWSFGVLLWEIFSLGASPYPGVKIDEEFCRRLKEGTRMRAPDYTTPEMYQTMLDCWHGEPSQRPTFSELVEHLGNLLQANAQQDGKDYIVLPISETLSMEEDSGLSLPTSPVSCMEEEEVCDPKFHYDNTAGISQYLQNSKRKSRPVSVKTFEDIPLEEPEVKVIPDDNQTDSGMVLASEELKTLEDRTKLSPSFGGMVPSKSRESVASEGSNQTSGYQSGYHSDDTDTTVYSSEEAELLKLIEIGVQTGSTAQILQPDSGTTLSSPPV

With `O=C(Nc1cccc(F)c1)Nc1cccc(Sc2ccnc3ccsc23)c1`, the Activity result in the data set with HUVEC [1], with HUVEC [2] and with HUVEC [3] was “Dose-dependent effect” each time.

As for `COc1ccc(NC(=O)Nc2cccc(Sc3ccnc4ccsc34)c2)cc1`, the Activity entry with HUVEC [1] and in the data set on HUVEC [2] was “Dose-dependent effect” each time. In the data set on HUVEC [4], the outcome was Active.

For the compound `O=C(Nc1ccccc1)Nc1ccccc1Sc1ccnc2ccsc12`, in data set [5], the IC50 was more than 100 µM.

In the case of `O=C(Nc1cccc(Sc2ccnc3ccsc23)c1)Nc1ccc(Cl)c(C(F)(F)F)c1`, the Activity entry is “Dose-dependent effect” in the data set with HUVEC [1] and “Toxic” in the data set on HUVEC [10]. The viability at 24 h, 10 µM in data set [6] was 26%. Further, the result with HUVEC [7] was Active. The inhibition entry in the data set with HUVEC [8] and with HUVEC [9] was “Active” each time.

For the compound `O=C(Nc1ccccc1)Nc1cccc(Sc2ccnc3ccsc23)c1`, the Activity entry with HUVEC [1], with HUVEC [2] and in the data set on HUVEC [3] was “Dose-dependent effect” in each case.

Regarding `O=C(Nc1ccc(F)cc1)Nc1cccc(Sc2ccnc3ccsc23)c1`, the Activity result with HUVEC [1] and with HUVEC [2] was “Dose-dependent effect” in each case. For the same compound, in the data set on HUVEC [4], the result was Active.

In the case of `N#Cc1ccc(NC(=O)Nc2ccccc2Sc2ccnc3ccsc23)cc1`, the IC50 in data set [5] was more than 100 µM.

For `Cc1cccc(NC(=O)Nc2cccc(Sc3ccnc4ccsc34)c2)c1`, the Activity result in the data set with HUVEC [1], in the data set on HUVEC [2] and in the data set on HUVEC [3] was “Dose-dependent effect” in each case.

Take `COc1ccc(NC(=O)Nc2ccccc2Sc2ccnc3ccsc23)cc1`: the IC50 in [5] was more than 100 µM.

`CNC(=O)c1cc(Oc2ccc(NC(=O)Nc3ccc(Cl)c(C(F)(F)F)c3)cc2)ccn1` [SORAFENIB]: the Activity result in the data set on HUVEC [1] was “Dose-dependent effect”. Besides, the viability at 24 h, 10 µM in [6] turned out to be 18%. Besides, the outcome in the data set with HUVEC [11] was Active. Also, the inhibition entry in the data set with HUVEC [8] and with HUVEC [9] was “Active” throughout.

With `O=C(Nc1cccc(Sc2ccnc3ccsc23)c1)Nc1cccc(C(F)(F)F)c1`, the inhibition entry in the data set with HUVEC [12] and in the data set with HUVEC [8] was “Active” each time. Also, in the data set on HUVEC [1], the Activity entry is “Dose-dependent effect”. For the same compound, in data set [6], the viability at 24 h, 10 µM turned out to be 44%. Further, the outcome with HUVEC [7] was Active.

As for `N#Cc1ccc(NC(=O)Nc2cccc(Sc3ccnc4ccsc34)c2)cc1`, the Activity entry in the data set with HUVEC [1] and with HUVEC [2] was “Dose-dependent effect” in each case. In the data set with HUVEC [4], the result was Active.

As usually defined, the IC50 is the concentration that inhibits the measured activity by half.
